Measured values as given in ChEMBL document CHEMBL4610083, “Kendomycin Cytotoxicity against Bacterial, Fungal, and Mammalian Cells Is Due to Cation Chelation” (J Nat Prod, 2020).
The source made the active and inactive calls. The calls are words filed in the database; no cut-off is given here. Residues, ends and D or L forms follow the SMILES beside them. *: point of attachment. Cbz = O=C(OCc1ccccc1)*

Tests used:
[1] = Metal chelating activity assessed as compound-Cu2+ complex formation by UV-Vis spectrophotometric analysis
How it was run: (§1)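 250 μM compound titrated with increasing metal concentrations and absorption spectra recorded. A320 measured in quadruplicate; averages fitted to a binding curve to give apparent Kapp.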

HCT-116 [2] = test: Inhibition of protein biogenesis in human HCT116 cells assessed as reduction in secreted protein level at 100 to 1000 nM preincubated for 30 mins followed by addition of 35S-labeled methionine/cysteine and measured after 90 mins by autoradiography; type: functional, cell-based
How it was run: (§2)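 HCT116 cells seeded at 0.5 × 10^6/well and grown 24 h at 37 °C, 5% CO2. Washed, then given compound in Met/Cys-free DMEM for 30 min at 37 °C. Pulsed with 100 μCi 35S-Met/Cys for 90 min. Total protein taken by RIPA extraction of the cell pellet; secreted protein by TCA precipitation of the medium. Gels exposed to phosphor screens and scanned.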

Bacillus subtilis [3] = test: Antibacterial activity against Bacillus subtilis assessed as reduction in microbial growth in presence of FeCl2 by serial dilution method; type: functional, organism-based
How it was run: (§3)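 Mid-log cultures in LB back-diluted to low OD; 8-point compound serial dilution added, with or without freshly prepared 0.25 mM FeCl2 or 0.25 mM CuCl2. Incubation at 37 °C with orbital shaking at 1000 rpm. Cell density read as A600, duplicate data sets, inhibition curves fitted by regression.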

[4] = Metal chelating activity assessed as compound-[…] complex formation by UV-Vis spectrophotometric analysis
HCT-116 [5] = test: Antiproliferative activity against human HCT116 cells assessed as reduction in cell viability incubated for 72 hrs in presence of FeCl2 by AlamarBlue assay; type: functional, cell-based
How it was run: (§4)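 HCT116 cells in McCoy's 5A with 10% FBS, seeded at 2500 cells/well. Dosed 16 h after plating, with or without 0.5 mM FeCl2 or 0.5 mM CuCl2. After 72 h, 10% resazurin added for 4 h, then fluorescence read (ex 580/em 620 nm). Viability given as % of carrier growth; curves from quadruplicate technical replicates.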

HCT-116 [6] = test: Antiproliferative activity against human HCT116 cells assessed as reduction in cell viability incubated for 72 hrs in presence of CuCl2 by AlamarBlue assay; type: functional, cell-based; how it was run: as §4
HCT-116 [7] = test: Inhibition of protein biogenesis in human HCT116 cells assessed as reduction in total protein level at 100 to 1000 nM preincubated for 30 mins followed by addition of 35S-labeled methionine/cysteine and measured after 90 mins by autoradiography; type: functional, cell-based; how it was run: as §2
[8] = Binding affinity to Cu2+ ion assessed as compound-Cu2+ formation by 1H NMR spectroscopy
Bacillus subtilis [9] = test: Antibacterial activity against Bacillus subtilis assessed as reduction in microbial growth in presence of CuCl2 by serial dilution method; type: functional, organism-based; how it was run: as §3
[10] = Metal chelating activity assessed as compound-Fe3+ complex formation by UV-Vis spectrophotometric analysis; how it was run: as §1
[11] = Metal chelating activity assessed as compound-calcium complex formation by UV-Vis spectrophotometric analysis
[12] = Binding affinity to Fe2+ ion assessed as compound-Fe2+ formation by 1H NMR spectroscopy
Saccharomyces cerevisiae [13] = test: Antifungal activity against Saccharomyces cerevisiae assessed as reduction in microbial growth in presence of CuCl2; type: functional, organism-based
How it was run: (§5)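 Single-colony inhibition on solid medium, with or without 1 mM FeCl2 or 0.25 mM CuCl2 in the agar. Colonies washed off the plates with PBS and cell density read as A600. Inhibition curves fitted by regression.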

Proteasome [14] = test: Inhibition of proteosome in HEK293T cells assessed as reduction in UbG76V-GFP degradation at 250 nM incubated for 4 hrs by flow cytometric analysis; conditions: Homo sapiens, HEK-293T
Saccharomyces cerevisiae [15] = test: Antifungal activity against Saccharomyces cerevisiae assessed as reduction in microbial growth in presence of FeCl2; type: functional, organism-based; how it was run: as §5
Proteasome [16] = test: Inhibition of proteosome in human K562 cells assessed as reduction in UbG76V-GFP degradation at 2.5 to 10 uM incubated for 4 hrs by flow cytometric analysis
How it was run: (§6)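 K562 cells carrying a lentivirally integrated, TRE2-driven UbG76V-GFP reporter. Reporter induced with 1 μg/mL doxycycline (final) 16 h before compound. Cells treated with compound or carrier for 4 h, then GFP fluorescence measured by flow cytometry.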

[17] = Metal chelating activity assessed as compound-Fe2+ complex formation by UV-Vis spectrophotometric analysis; how it was run: as §1
Proteasome [18] = test: Inhibition of proteosome in human K562 cells assessed as reduction in UbG76V-GFP degradation at 2 uM incubated for 4 hrs by flow cytometric analysis; how it was run: as §6
HCT-116 [19] = test: Inhibition of protein biogenesis in human HCT116 cells assessed as reduction in total protein level preincubated for 30 mins followed by addition of 35S-labeled methionine/cysteine and measured after 90 mins by autoradiography; type: functional, cell-based
How it was run: (§7)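 HCT116 cells seeded at 0.5 × 10^6 per well and grown 24 h at 37 °C, 5% CO2. After two washes, compound in DMEM lacking Met/Cys was added for 30 min at 37 °C, then 100 μCi 35S-Met/Cys for a further 90 min. Secreted protein was recovered from medium by TCA precipitation, total protein by RIPA extraction of washed cells. Gels were read by phosphor screen imaging.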

HCT-116 [20] = test: Inhibition of protein biogenesis in human HCT116 cells assessed as reduction in secreted protein level preincubated for 30 mins followed by addition of 35S-labeled methionine/cysteine and measured after 90 mins by autoradiography; type: functional, cell-based; how it was run: as §7

Compound: CC1=C2O[C@]3(O)C=C2C(=C(O)C1=O)[C@@H]1O[C@H](CC[C@H](C)/C=C(\C)C[C@@H](C)C[C@@H]3C)[C@H](C)[C@H](O)[C@H]1C
- Activity [1]: Dose-dependent effect
- Kapp [1]: 48 µM
- inhibition (HCT-116 [2]): inactive
- Activity (Bacillus subtilis [3]): inactive
- Activity [4]: inactive
- Activity (HCT-116 [5]): inactive
- Activity (HCT-116 [6]): Active
- inhibition (HCT-116 [7]): inactive
- Activity [8]: Active
- Activity (Bacillus subtilis [9]): inactive
- Activity [10]: Dose-dependent effect
- Kapp [10]: 76 µM
- Activity [11]: inactive
- Activity [12]: Active
- Activity (Saccharomyces cerevisiae [13]): inactive
- inhibition (Proteasome [14]): inactive
- Activity (Saccharomyces cerevisiae [15]): inactive
- inhibition (Proteasome [16]): inactive
- Activity [17]: Dose-dependent effect
- Kapp [17]: 19 µM

Compound: CC(C)C[C@@H](C=O)NC(=O)[C@H](CC(C)C)NC(=O)[C@H](CC(C)C)NC(=O)OCc1ccccc1 (Cbz-Leu-Leu-Leu-aldehyde)
- inhibition (Proteasome [18]): Active
- inhibition (Proteasome [14]): Active

Compound: C[C@@H]1C[C@@H]([C@H](O)CC2CC(=O)NC(=O)C2)C(=O)[C@@H](C)C1
- inhibition (HCT-116 [19]): Active
- inhibition (HCT-116 [20]): Active
